These compounds were tested on BJeLR fibroblasts viability, Alamar Blue fluorescence, 48 h (assay: viability loss in engineered Ras-driven BJ cells – cell-based, alamar blue fluorescence, powder samples, dose response (AID 2609)).
Method in brief: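 Technique: Alamar blue fluorescence, excitation 544 nm, emission 590 nm / Medium: DMEM plus M199 with heat-inactivated fetal bovine serum / Timing: 48 h compound exposure, 37 °C, then ~16 h alamar blue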

| SMILES | EC50 [nM] |
| --- | --- |
| COC(=O)[C@@H]1Cc2c([nH]c3ccccc23)C(C)(C)N1C(=O)CCl | 4010 |
| COc1ccc(C(C(=O)NC2CCCCC2)N(C(=O)CCl)c2cccc(Cl)c2)cc1 (centres undefined) | 3190 |
| C=CCOc1ccccc1CN(C(=O)CCl)c1ccc2c(c1)OCO2 | 7650 |
| CCOc1ccc(Nc2nc(N)nc(CCl)n2)cc1 | 2210 |
| COc1ccc(CN(CCC(c2ccccc2)c2ccc(OC(C)C)cc2)C(=O)CCl)cc1OC (centres undefined) | 890 |
| COc1cccc(N(C(=O)CCl)C(C(=O)NCCc2ccccc2)c2cccs2)c1 (centres undefined) | 2350 |
| Nc1nc(CCl)nc(Nc2ccc3ccccc3c2)n1 | 2500 |
| COc1ccc(C(C(=O)NC2CCCCC2)N(C(=O)CCl)c2ccc(C)cc2)cc1 (centres undefined) | 8330 |
| COc1ccc(N(C(=O)CCl)C(C(=O)NCCc2ccccc2)c2cccs2)cc1 (centres undefined) | 1690 |
| Cc1ccc(C2CC(c3cccs3)=NN2C(=O)CCl)cc1 (centres undefined) | 2920 |
| COc1ccc(N(C(=O)CCl)C(C(=O)NCCc2ccccc2)c2cccs2)cc1Cl (centres undefined) | 990 |
| O=C(CCl)N=c1sccn1Cc1ccccc1Cl | 4940 |
| CCCCCCCN(C(=O)CCl)c1cccc(C)c1 | 3440 |
| Cc1ccc(N(C(=O)CCl)C(C(=O)NC2CCCCC2)c2cccnc2)cc1C (centres undefined) | 1400 |
